Most compounds without a hit are left out; they make up all but 1.7% or so of the library.
UCH37 DUB inh: blocks the human deubiquitinase UCH37 | purified proteasome/UCH37, Ub-AMC cleavage fluorescence | inhibition, % (concentration not given with the values) | actives 0.33% (n = 330,000);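 active means mean inhibition over replicate wells above about 20%, limit read from the data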;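 further: 0% = compound-free wells with enzyme and 100% = wells lacking proteasome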
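Assay system: Proteasome-bound UCH37. Buffer or medium: pH 7.4 Tris-HCl (50 mM) with ovalbumin, ATP-MgCl2, DTT. Incubation: 30 min preincubation with enzyme, 25 min cleavage at room temperature. Measured by: fluorescence, ex 355 nm, em 460 nm. Read-out basis: percent inhibition. Control set: wells without proteasome as full block, compound-free enzyme plus substrate as uninhibited.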
Rpn11 inh: inhibitors of human proteasome Rpn11; AID 588493; inhibition, % at 20 µM; human 26S proteasome, Ub4-pepOG fluorescence polarization; 20S core pre-blocked with epoxomicin; actives 0.59% (n = 360,000); O00487;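 active means inhibition at 20 µM, scaled to each plate's controls, above about 33%, limit read from the data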
PLC-gamma1 inh: blocks human PLC-gamma1 enzyme activity; actives 0.84% (n = 370,000); AID 720700; purified PLC-gamma1, fluorogenic substrate, fluorescence; P19174; inhibition, % at 12.2 µM; in the data active means inhibition above about 9.5%
Target sequence (P19174 whole entry, looked up): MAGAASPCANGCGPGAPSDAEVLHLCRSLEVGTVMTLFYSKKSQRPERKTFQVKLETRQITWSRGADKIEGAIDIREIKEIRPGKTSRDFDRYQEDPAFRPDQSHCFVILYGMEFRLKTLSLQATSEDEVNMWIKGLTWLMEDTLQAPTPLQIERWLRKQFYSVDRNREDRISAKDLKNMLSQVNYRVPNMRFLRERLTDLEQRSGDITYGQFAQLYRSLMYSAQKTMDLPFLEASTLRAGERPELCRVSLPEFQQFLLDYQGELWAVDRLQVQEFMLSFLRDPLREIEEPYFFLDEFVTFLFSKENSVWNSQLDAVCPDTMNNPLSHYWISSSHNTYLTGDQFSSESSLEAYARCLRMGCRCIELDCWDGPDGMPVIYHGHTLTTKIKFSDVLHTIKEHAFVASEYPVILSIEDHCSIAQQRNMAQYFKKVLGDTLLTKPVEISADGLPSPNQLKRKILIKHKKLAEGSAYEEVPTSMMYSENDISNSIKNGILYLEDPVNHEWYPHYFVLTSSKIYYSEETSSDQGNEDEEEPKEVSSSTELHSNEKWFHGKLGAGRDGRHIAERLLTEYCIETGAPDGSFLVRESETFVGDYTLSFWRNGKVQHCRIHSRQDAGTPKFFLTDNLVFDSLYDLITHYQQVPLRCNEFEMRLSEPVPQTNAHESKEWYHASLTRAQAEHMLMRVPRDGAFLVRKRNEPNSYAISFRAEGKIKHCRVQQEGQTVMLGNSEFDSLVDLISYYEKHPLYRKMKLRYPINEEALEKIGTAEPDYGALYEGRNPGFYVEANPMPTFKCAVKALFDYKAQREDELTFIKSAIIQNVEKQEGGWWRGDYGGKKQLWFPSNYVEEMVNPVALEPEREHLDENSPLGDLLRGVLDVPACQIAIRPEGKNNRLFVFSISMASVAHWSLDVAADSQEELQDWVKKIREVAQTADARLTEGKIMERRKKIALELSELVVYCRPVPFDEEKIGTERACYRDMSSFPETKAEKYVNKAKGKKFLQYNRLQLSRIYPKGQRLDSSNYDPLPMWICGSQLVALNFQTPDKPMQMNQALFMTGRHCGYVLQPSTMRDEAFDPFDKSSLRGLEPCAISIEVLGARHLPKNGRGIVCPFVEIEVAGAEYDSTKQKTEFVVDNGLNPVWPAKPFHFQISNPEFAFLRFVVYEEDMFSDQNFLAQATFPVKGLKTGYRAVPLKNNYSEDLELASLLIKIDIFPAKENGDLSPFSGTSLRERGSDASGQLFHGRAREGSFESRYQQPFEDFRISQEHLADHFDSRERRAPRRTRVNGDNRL
PLC-beta3 inh: blocks human PLC-beta3 enzyme activity. Purified PLC-beta3, fluorogenic substrate, fluorescence. inhibition, % at 12.2 µM. actives 0.18% (n = 370,000). AID 720704; in the data active means inhibition above about 11%;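 further: 0% = median of compound wells on plate and 100% = full blocker control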
* = called active by the depositor; ! = not active in a repeat.

Screening COC(=O)c1cn(-c2ccccc2)nc1-c1ccccc1 returned UCH37 DUB inh -1, Rpn11 inh -12, PLC-gamma1 inh -4 and PLC-beta3 inh 2.
COCCC(=O)N1CCCC(N2CCN(c3ccc(F)cc3)CC2)C1 (stereo not drawn) was read as UCH37 DUB inh 4, Rpn11 inh 6, PLC-gamma1 inh 4 and PLC-beta3 inh -1.
Cc1ccc2nc(N3C(=O)C(O)=C(C(=O)c4cc5ccccc5o4)C3c3cccs3)sc2c1 (stereo not drawn) was read as Rpn11 inh 56*.
For NC1=NC(=O)/C(=C\c2ccc(O)c([N+](=O)[O-])c2)S1 the results were UCH37 DUB inh 24*, Rpn11 inh -3, PLC-gamma1 inh 4 and PLC-beta3 inh 4.
Screening COc1cccc(C=Nn2c(-c3ccco3)nc3ccccc3c2=O)c1OC returned UCH37 DUB inh 1.
`CC(=O)Nc1ccc(N2C(=O)CSC2c2ccc(F)cc2)cc1` (stereo not drawn) gave UCH37 DUB inh 5, Rpn11 inh 0, PLC-gamma1 inh 0 and PLC-beta3 inh 1.
Screening O=C1C2C3C=CC([C@@H]2C(=O)N1Cc1cccnc1)C31CC1 (stereo partly drawn) returned UCH37 DUB inh 1, Rpn11 inh 0, PLC-gamma1 inh 5 and PLC-beta3 inh 1.
For Cc1ccc(S(=O)(=O)CCSc2cccc(C(=O)Nc3ccccc3C(=O)O)c2)cc1 the results were UCH37 DUB inh 25*, Rpn11 inh -6, PLC-gamma1 inh -2 and PLC-beta3 inh -9.
`Cc1ccc(S(=O)(=O)c2cc(Nc3ccccc3)ccc2O)cc1` gave UCH37 DUB inh -3, Rpn11 inh -2, PLC-gamma1 inh -20 and PLC-beta3 inh -35.
Screening C=CCn1c(SCC(=O)N2CC(=O)Nc3ccccc32)nc2scc(-c3ccccc3)c2c1=O returned UCH37 DUB inh 1, Rpn11 inh 20, PLC-gamma1 inh 4 and PLC-beta3 inh -1.
Screening Cc1ccc(CNC(=O)C2COc3ccccc3O2)cc1 (stereo not drawn) returned UCH37 DUB inh 3, Rpn11 inh -6, PLC-gamma1 inh 5 and PLC-beta3 inh 4.
For CC(C)(C)S(=O)(=O)N1C[C@@H]2CC/C=C\C/C(c3ccccc3)=C\2[C@H]1CCO the results were UCH37 DUB inh 20*, Rpn11 inh 1, PLC-gamma1 inh 4 and PLC-beta3 inh 6.
Screening COc1cccc(OC)c1OCCCCCCN1CCN(C)CC1 returned UCH37 DUB inh 0, Rpn11 inh -4, PLC-gamma1 inh 13* and PLC-beta3 inh -1.
COC(=O)c1cn(CCOc2ccccc2OC)c2ccccc12 was read as UCH37 DUB inh 22*, Rpn11 inh 3, PLC-gamma1 inh 3 and PLC-beta3 inh 3.
`COC(CNC(=O)c1ccc2c3c(onc13)-c1ccccc1C2=O)OC` gave UCH37 DUB inh 20*, Rpn11 inh -1, PLC-gamma1 inh -7 and PLC-beta3 inh -13.
CC(C)(C)OC(=O)NCc1ccc(NC(=O)c2nc[nH]c2C(=O)NCCNC(=O)c2[nH]cnc2C(=O)Nc2ccc(CNC(=O)OC(C)(C)C)cc2)cc1 was read as UCH37 DUB inh 0 and Rpn11 inh 4.
CC(C)C[C@@H](CN1CCC[C@@H]1CN1C(=O)C(=O)NC[C@@H]1Cc1ccccc1)N1C[C@H](Cc2ccccc2)N(CC2CCCCCC2)C(=O)C1=O was read as Rpn11 inh 6, PLC-gamma1 inh 4 and PLC-beta3 inh 13*.
Screening O=S(=O)(O)c1cc(O)ccc1O returned UCH37 DUB inh -2, Rpn11 inh -3, PLC-gamma1 inh 1 and PLC-beta3 inh -5.
Screening CCOC(=O)C(=NNc1cccc(C(F)(F)F)c1)N1CCOCC1 returned UCH37 DUB inh 5.
Screening COc1ccc(S(=O)(=O)N2CCCCCC2)cc1NC(=O)CN1C(=O)CNC1=O returned UCH37 DUB inh 2, Rpn11 inh 1, PLC-gamma1 inh 11* and PLC-beta3 inh 9.
`COc1cccc(C=NNC(=O)c2ccc(COc3ccc(Cl)cc3Cl)o2)c1` gave UCH37 DUB inh 3.
Screening CCCCCCCCCCCCCCCC[N+](C)(C)CCN(Cc1ccc(OC)cc1)c1ncccn1 returned UCH37 DUB inh 27* and Rpn11 inh 77*.
For O=C(O)c1cc(-c2ccco2)nc2ccc(Br)cc12 the results were UCH37 DUB inh -110, Rpn11 inh 63*!, PLC-gamma1 inh -38 and PLC-beta3 inh -43.
Screening COc1ccc(S(=O)(=O)NC2CCCC2)cc1Br returned UCH37 DUB inh 4, Rpn11 inh -7, PLC-gamma1 inh 0 and PLC-beta3 inh -1.
`N#C/C(=C\c1coc2ccccc2c1=O)C(N)=S` gave UCH37 DUB inh 12, Rpn11 inh 44*, PLC-gamma1 inh -6 and PLC-beta3 inh -17.
For CCc1ccc2oc(C(=O)Nc3nonc3C)c(C)c2c1 the results were UCH37 DUB inh 5, Rpn11 inh -2, PLC-gamma1 inh 8 and PLC-beta3 inh -8.

Source: PubChem
